Measurements of several laboratories.
Lines come from different studies, so protocols differ.
Target: Serine/threonine-protein kinase 4 (STK4, Homo sapiens, UniProt Q13043)
Residues used in one study (Q13043 1-487): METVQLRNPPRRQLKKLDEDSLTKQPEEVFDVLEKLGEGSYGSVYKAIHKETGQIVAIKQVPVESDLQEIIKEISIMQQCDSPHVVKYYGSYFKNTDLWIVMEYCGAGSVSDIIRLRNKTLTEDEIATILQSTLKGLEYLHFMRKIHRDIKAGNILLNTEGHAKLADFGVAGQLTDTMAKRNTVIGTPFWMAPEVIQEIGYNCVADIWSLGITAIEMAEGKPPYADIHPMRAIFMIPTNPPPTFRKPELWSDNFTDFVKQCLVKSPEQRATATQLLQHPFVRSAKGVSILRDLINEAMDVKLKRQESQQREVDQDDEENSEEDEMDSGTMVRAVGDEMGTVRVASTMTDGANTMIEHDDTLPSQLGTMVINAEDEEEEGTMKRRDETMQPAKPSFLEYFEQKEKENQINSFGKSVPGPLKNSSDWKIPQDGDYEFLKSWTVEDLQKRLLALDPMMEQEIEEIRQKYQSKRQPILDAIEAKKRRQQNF

Compound | read-out | action | method | concentration | endpoint | result
CC(C)(C)c1nc2c(s1)c1nc(N)ncc1c1ccc(NS(=O)(=O)c3c(F)cccc3F)c(F)c12 | enzyme activity | inhibitor | radiometric | 1 µM | remaining activity | 86%
Cc1cnc(NC2CCOCC2)nc1-n1cnc(C(=O)NC(CN)c2cc(F)cc(Cl)c2)c1 (centres unmarked) | enzyme activity | inhibitor | radiometric | 1 µM | remaining activity | 103%
O=C(Nc1cnn(-c2csc(C(=O)NC3COC3)c2)c1)Nc1ccccc1Cl | enzyme activity | inhibitor | – | 5 µM | remaining activity | 99.3%
CS(=O)(=O)N1CCCC(NC(=O)[C@H](CCC2CCCCC2)NC(=O)c2ccc(CNC(=O)c3cnc4ccccn34)cc2)C1 (some centres unmarked) | cell-free assay | – | competition with immobilised ligand | 0.1 µM | remaining binding | 100%
Cc1ccc(Nc2nccc(N(C)c3ccc4c(C)n(C)nc4c3)n2)cc1S(N)(=O)=O | enzyme activity | inhibitor | – | 0.3 µM | inhibition | 1%
N#CCCc1ccc2c(c1)-c1[nH]c3ccc([N+](=O)[O-])cc3c1CC(=O)N2 | cell-free assay | – | – | 0.5 µM | remaining signal | 30.9%
c1ccc(CNc2nc(N3CCOc4ccccc43)nc3c2CCCC3)cc1 | target engagement in cells | inhibitor | chemoproteomics | 20 mM | inhibition | 1.2%
CNC(=O)c1cc(Oc2ccc(NC(=O)Nc3ccc(Cl)c(C(F)(F)F)c3)cc2)ccn1 | enzyme activity | inhibitor | – | 0.3 µM | inhibition | -7%
CN(c1nccc(-c2cnn3ncccc23)n1)C1CC1 | cell-free assay | – | – | 1 µM | remaining signal | 99%
Cn1c2c(c3ccc(Cl)c(Cl)c31)C(C#N)C1(CCCC1)NC2=O (centres unmarked) | thermal stability | – | DSF | 10 µM | ΔTm | 0.3 °C
Nc1cnc(N2CCc3cc(S(=O)(=O)Nc4c(F)cc(Cl)cc4F)cc(N4CCCC4=O)c32)nc1 | cell-free assay | – | competition with immobilised ligand | 1 µM | remaining binding | 100%
CC/C(=N\NC(=O)NCc1cccc(O)c1)c1ccc(O)c(C)c1O | enzyme activity | inhibitor | – | 0.1 µM | inhibition | -0.7%
Cc1ccc(C(=O)Nc2ccc(CN3CCN(C)CC3)c(C(F)(F)F)c2)cc1C#Cc1cnc2cccnn12 | enzyme activity | inhibitor | – | 23.5 nM | remaining activity | 100%
O=C(N1CCS(=O)(=O)CC1)N1C[C@H](c2ccc(OC(F)(F)F)cc2)C[C@H](c2nc(C3CC3)no2)C1 | cell-free assay | – | competition with immobilised ligand | 1 µM | remaining binding | 100%
Cn1c2c(Cl)c(Cl)ccc2c2cc[nH]c(=O)c21 | thermal stability | – | DSF | 10 µM | ΔTm | 0.8 °C
O=C1NC(=O)c2cc(Nc3ccc(F)cc3)c(Nc3ccc(F)cc3)cc21 | cell-free assay | – | – | 0.5 µM | remaining signal | 101%
Cc1nccc(COC(=O)N2C[C@@H]3[C@@H](CNC(=O)c4ccc5[nH]nnc5c4)[C@@H]3C2)n1 | cell-free assay | – | competition with immobilised ligand | 1 µM | remaining binding | 100%
COc1cc2ncnc(Nc3ccc(Oc4ccccc4)c(C)c3C)c2cc1OC | enzyme activity | inhibitor | – | 1 µM | inhibition | -7%
Cn1nc(C(=O)NCc2ccc(C(=O)O)cc2)cc1-c1ccc2[nH]ccc2c1 | cell-free assay | – | competition with immobilised ligand | 0.1 µM | remaining binding | 80%
CN1CCC2(CC1)NC(=O)c1c(c3ccc(Cl)c(Cl)c3n1C)C2C#N (racemic) | thermal stability | – | DSF | 10 µM | ΔTm | 0 °C
